Shown are actives, neighbours in structure and some others; about 1.8% of the full set was active somewhere.
SKN-1 inh: suppressors of acrylamide-induced Pgst-4::GFP reporter in worms, primary screen, SKN-1 inhibitor project, whole organism, uHTS, GFP/RFP fluorescence ratio, strain VP596 | C. elegans VP596 Pgst-4::GFP/RFP ratio, 24 h | inhibition, % at 21.8 µM | actives 0.49% (n = 360,000);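 active = interference check ratio from 0.5 to 1.5 plus GFP to RFP signal ratio inhibition reaching or exceeding a fixed threshold, cut at about 30% in these data, passing the limit was not always enough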
eIF4H FP inh: human eIF4H binding inhibitors, primary screen, translation initiation inhibitor project, biochemical, uHTS, fluorescence polarization. actives 0.94% (n = 290,000). inhibition, % at 35 µM. Eukaryotic translation initiation factor 4H (Homo sapiens), Q15056. eIF4H fluorescence polarization binding assay. AID 2012, 2009;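 also: calls also rest on retests at 20 µM and on dose response follow-up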
MT1-MMP act inh: blockers of MT1-MMP proenzyme processing, primary screen, HT1080 RFP-PRO-GFP cells, GFP/RFP fluorescence | AID 651647, 2012 | GFP/RFP ratio fluorescence, overnight; percent of plate control window, DMSO zero | GFP/RFP ratio change, % at 20 µM | actives 0.061% (n = 360,000) | Matrix metalloproteinase-14 (Homo sapiens), P50281;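 active = GFP/RFP ratio change of at least 30% with cell ATP level not reduced by more than half and red fluorescence within 50% of control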
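system = RFP-PRO-GFP reporter HT1080 cells | dosing = 20 µM single dose, 1% DMSO | timing = overnight cell settling, then overnight compound exposure, 37 °C, 5% CO2 | read-out basis = GFP/RFP fluorescence ratio | controls = DMSO and RFP-L50D-GFP cell wells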
PABP polyA inh: PABP poly(A) RNA binding inhibitors, primary screen, biochemical, fluorescence polarization, uHTS. calls only at 35 µM. actives 1% (n = 290,000);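 also: calls also rest on retests at 20 µM and on dose response follow-up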
MLLE-PAM2 inh: inhibitors of PABP1 MLLE–PAM2 peptide binding, primary screen, biochemical, fluorescence polarization, FITC-PAM2, GST-MLLE; actives 0.36% (n = 360,000); inhibition, % at 20 µM; in the data active = inhibition above about 35%, passing the limit was not always enough;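 also: plate controls were DMSO wells with GST-MLLE for no effect and wells lacking GST-MLLE protein for full effect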
* hit, by the source's call; ! = not active in a repeat. Unless noted, no rule for the calls is given here.

Screening Cc1ccc(C)c(NC(=O)c2sc(Cl)nc2-c2ccccc2)c1 returned SKN-1 inh 48*, eIF4H FP inh 1, MT1-MMP act inh 0, PABP polyA inh inactive and MLLE-PAM2 inh 5.
`COc1cc(NC(=O)c2ccccc2-c2ccccc2)cc(OC)c1OC` gave eIF4H FP inh -2 and PABP polyA inh inactive.
CC(C)N=c1scc(-c2ccco2)n1/N=C/c1ccc(O)c(O)c1 was read as SKN-1 inh 17, eIF4H FP inh -13, MT1-MMP act inh -14, PABP polyA inh inactive and MLLE-PAM2 inh -19.
`CCC1=C/C(=C/N(C)c2ccccc2)C(=O)S1` gave SKN-1 inh 4, eIF4H FP inh 53*, MT1-MMP act inh -13, PABP polyA inh active and MLLE-PAM2 inh 31.
`Cc1ccc(-n2c(C)cc(C(=O)CN3CCOCC3)c2C)cc1C` gave SKN-1 inh 8, eIF4H FP inh active, MT1-MMP act inh 2, PABP polyA inh active and MLLE-PAM2 inh -6.
COCCN1C(=O)CC(NNC(=O)c2ccc(S(=O)(=O)N3CCCC3)cc2)C1=O (stereo unspecified) was read as SKN-1 inh 101*, eIF4H FP inh -2, MT1-MMP act inh 0, PABP polyA inh inactive and MLLE-PAM2 inh 0.
For COc1ccc2c(c1O)Cc1ccccc1C2=O the results were SKN-1 inh 7, eIF4H FP inh 4, MT1-MMP act inh 35*, PABP polyA inh inactive and MLLE-PAM2 inh 16.
Cc1cccnc1Nc1nc(-c2ccc(F)cc2)cs1 was read as SKN-1 inh 42*, eIF4H FP inh 1, MT1-MMP act inh 1, PABP polyA inh inactive and MLLE-PAM2 inh -11.
`O=C(CCNC(=O)c1ccc(Cl)cc1)Nc1cccc(S(=O)(=O)N2CCCCC2)c1` gave SKN-1 inh 5, MT1-MMP act inh -2 and MLLE-PAM2 inh -20.
Screening O=C(Nc1ccc(F)cc1)Nc1ccc(N2CCOCC2)c2nonc12 returned SKN-1 inh 11, eIF4H FP inh 2, MT1-MMP act inh 4, PABP polyA inh inactive and MLLE-PAM2 inh 0.
For CC1CCCN(S(=O)(=O)c2ccc3c(c2)OCCO3)C1 (stereo unspecified) the results were SKN-1 inh 7, MT1-MMP act inh 2 and MLLE-PAM2 inh -8.
`COCCN(C(=O)COC(=O)c1c(-c2ccccc2)noc1C)c1c(N)n(Cc2ccccc2)c(=O)[nH]c1=O` gave SKN-1 inh 4, eIF4H FP inh 0, MT1-MMP act inh -5, PABP polyA inh inactive and MLLE-PAM2 inh -3.
Screening O=C(COC(=O)c1ccccc1Nc1cccc(C(F)(F)F)c1)NCc1ccco1 returned SKN-1 inh 1, eIF4H FP inh 54*, MT1-MMP act inh 3, PABP polyA inh inactive and MLLE-PAM2 inh -16.
`Cc1c(Cl)ccc2c(C(N)=O)cc(-c3ccccn3)nc12` gave SKN-1 inh 23, eIF4H FP inh 31, MT1-MMP act inh -15, PABP polyA inh inactive and MLLE-PAM2 inh -1.
Cc1ccc(/C=C(\C#N)C(=O)NCC2CCCO2)o1 (stereo unspecified) was read as SKN-1 inh -2, eIF4H FP inh 9, MT1-MMP act inh -2, PABP polyA inh inactive and MLLE-PAM2 inh 20.
Cc1cc(C)n(Cc2ccc(F)cc2)c(=O)c1C#N was read as SKN-1 inh 10, eIF4H FP inh 0, MT1-MMP act inh -5, PABP polyA inh inactive and MLLE-PAM2 inh -2.
Screening Cc1nn2cc(-c3ccc(Cl)cc3)nc2s1 returned SKN-1 inh 45*, eIF4H FP inh 0, MT1-MMP act inh 13, PABP polyA inh inactive and MLLE-PAM2 inh -10.
Screening O=[N+]([O-])c1ccc(N/N=C/c2ccc(O)c(O)c2O)c(S(=O)(=O)N2CCOCC2)c1 returned SKN-1 inh 0, eIF4H FP inh 90, MT1-MMP act inh 10, PABP polyA inh active and MLLE-PAM2 inh -14.
`Cc1ccc(NC(=S)N(CCCN2CCN(C)CC2)Cc2cccs2)cc1C` gave SKN-1 inh 1, eIF4H FP inh 6, MT1-MMP act inh -7, PABP polyA inh active and MLLE-PAM2 inh -64.
`Nn1c(SCc2ccccc2F)nnc1-c1ccccn1` gave SKN-1 inh -13, eIF4H FP inh 4.1*, MT1-MMP act inh 3, PABP polyA inh active and MLLE-PAM2 inh -8.
COc1ccccc1N(CC(=O)NCc1ccco1)S(=O)(=O)c1ccc(C)cc1 was read as SKN-1 inh 4, eIF4H FP inh 87*, MT1-MMP act inh -2, PABP polyA inh active and MLLE-PAM2 inh 18.
Cc1onc(-c2c(F)cccc2Cl)c1C(=O)NC(=S)NC1CCSC1=O (stereo unspecified) was read as SKN-1 inh 8, eIF4H FP inh -1, MT1-MMP act inh -9, PABP polyA inh inactive and MLLE-PAM2 inh 44*.
Screening O=C(Nc1ccc(-n2cccc2)cc1)C1CC1 returned SKN-1 inh 9, eIF4H FP inh 0, PABP polyA inh inactive and MLLE-PAM2 inh 7.
For Cc1c(/C=C(\C#N)c2nn(-c3ccccc3)c(N)c2C#N)c2ccccc2n1Cc1ccc(F)cc1 the results were SKN-1 inh 13, eIF4H FP inh 52*, MT1-MMP act inh -3, PABP polyA inh active and MLLE-PAM2 inh -39.
Screening Cc1cc2ccccn2c1C(=O)Nc1cccc(Cl)c1 returned SKN-1 inh 62*, eIF4H FP inh 2, MT1-MMP act inh -11, PABP polyA inh inactive and MLLE-PAM2 inh -8.
Screening COCCN(C(=O)c1ccco1)c1nc(-c2ccccc2)cs1 returned SKN-1 inh 6, eIF4H FP inh -7, MT1-MMP act inh 2, PABP polyA inh inactive and MLLE-PAM2 inh -3.
CCOc1ccc(N=Cc2ccc(N(C)C)cc2)c(O)c1 was read as SKN-1 inh 51*, MT1-MMP act inh 5 and MLLE-PAM2 inh 12.
Screening CC(C)(C)N=C1NN=C(c2ccc(Cl)cc2)CS1 returned SKN-1 inh 51*, eIF4H FP inh 0, MT1-MMP act inh 5, PABP polyA inh inactive and MLLE-PAM2 inh 12.
For CC(C)C(NC(=O)c1cccs1)C(=O)NC1=NCCS1 (stereo unspecified) the results were SKN-1 inh 11, eIF4H FP inh 3, MT1-MMP act inh 0, PABP polyA inh inactive and MLLE-PAM2 inh 42*.

Screens: PubChem BioAssay, Sanford-Burnham Center for Chemical Genomics
